Test in all cases: aerobic spectrophotometric titration of flavin absorbance
Holding throughout (type): binding

Test [1] deals with T1, Class 2 dihydroorotate dehydrogenase (DHOD) from E. coli (Escherichia coli, UniProt P0A7E1, F115L/T178V).
T1 sequence (P0A7E1 1-336 F115L/T178V): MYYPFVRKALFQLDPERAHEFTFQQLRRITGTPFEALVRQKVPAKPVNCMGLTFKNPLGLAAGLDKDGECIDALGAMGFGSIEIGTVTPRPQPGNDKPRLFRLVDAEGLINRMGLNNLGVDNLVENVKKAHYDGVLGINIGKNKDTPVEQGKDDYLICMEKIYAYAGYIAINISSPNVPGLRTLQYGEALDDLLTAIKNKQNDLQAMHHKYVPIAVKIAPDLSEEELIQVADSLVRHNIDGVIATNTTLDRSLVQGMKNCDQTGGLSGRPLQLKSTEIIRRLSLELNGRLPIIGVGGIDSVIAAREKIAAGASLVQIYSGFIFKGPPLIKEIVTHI
The method in brief: (§1)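 Enzymes (wild-type and mutants) expressed from the pAG-1 plasmid in E. coli SØ6645, purified, stored at −80 °C in 50% glycerol, and desalted into buffer before use. The oxidized enzyme in 0.1 M Tris-HCl, pH 8.5, 25 °C, was titrated aerobically with orotate in the same buffer. The flavin absorbance change (456→475 nm red-shift) vs orotate was fit to a binding equation using total enzyme and total ligand to give Kd.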

Test [2] concerns the target T2, Class 2 dihydroorotate dehydrogenase (DHOD) from E. coli (Escherichia coli, UniProt P0A7E1, T178V).
T2 sequence (P0A7E1 1-336 T178V): T1 sequence (P0A7E1 1-336 F115L/T178V) with L115F
In outline:
as §1

Test [3] deals with T3, Class 2 dihydroorotate dehydrogenase (DHOD) from E. coli (Escherichia coli, UniProt P0A7E1, T178A).
T3 sequence (P0A7E1 1-336 T178A): T1 sequence (P0A7E1 1-336 F115L/T178V) with L115F, V178A
In outline: as §1

Test [4] has as its target T4, Class 2 dihydroorotate dehydrogenase (DHOD) from E. coli (Escherichia coli, UniProt P0A7E1, T178S).
T4 sequence (P0A7E1 1-336 T178S): T1 sequence (P0A7E1 1-336 F115L/T178V) with L115F, V178S
The method in brief: as §1

In test [5] the target is T5, Class 2 dihydroorotate dehydrogenase (DHOD) from E. coli (Escherichia coli, UniProt P0A7E1, S175A).
T5 sequence (P0A7E1 1-336 S175A): T1 sequence (P0A7E1 1-336 F115L/T178V) with L115F, S175A, V178T
The method in brief:
as §1

For test [6], the target named is T6, Class 2 dihydroorotate dehydrogenase (DHOD) from E. coli (Escherichia coli, UniProt P0A7E1, F115A).
T6 sequence (P0A7E1 1-336 F115A): T1 sequence (P0A7E1 1-336 F115L/T178V) with L115A, V178T
The method in brief:
as §1

In test [7] the target is T7, Class 2 dihydroorotate dehydrogenase (DHOD) from E. coli (Escherichia coli, UniProt P0A7E1, F115W).
T7 sequence (P0A7E1 1-336 F115W): T1 sequence (P0A7E1 1-336 F115L/T178V) with L115W, V178T
The method in brief:
as §1

Test [8] concerns the target T8, Class 2 dihydroorotate dehydrogenase (DHOD) from E. coli (Escherichia coli, UniProt P0A7E1, F115L).
T8 sequence (P0A7E1 1-336 F115L): T1 sequence (P0A7E1 1-336 F115L/T178V) with V178T
In outline: as §1

Where a chain is given by its changes, count along the chain named.

For `O=C(O)c1cc(=O)[nH]c(=O)[nH]1` [orotate], the dissociation constant Kd (usually the free concentration of one partner at which half of the binding sites on the other are occupied at equilibrium, for simple one-to-one binding) in test [1] came to 4.6 ± 0.3 µM; in test [2], 0.56 ± 0.04 µM; in test [3], 6.1 ± 0.8 µM; in test [4] it was 1.1 ± 0.4 µM; in test [5] it was 9.9 ± 0.9 µM; in test [6] it was 3.8 ± 0.5 µM. Moreover, the figures for the dissociation constant (Kd) in test [7] and in test [8] were 8.1 ± 0.4 µM and 3.7 ± 0.3 µM, respectively.

Values taken from publication PMC2780000 (Biochemistry, 2009).
